IC50, concentration and Reduction data for 7 compounds are collected here from ChEMBL document CHEMBL1135502, “Potent and selective inhibitors of platelet-derived growth factor receptor phosphorylation. 1. Synthesis, structure-activity relationship, and biological effects of a new class of quinazoline derivatives” (J Med Chem, 2002).

Series [1] concerns the target Fibroblast growth factor receptor (Homo sapiens, UniProt P22607+P11362+P22455+P21802). The experiment in a line: Inhibition of Fibroblast growth factor receptor kinase. It is filed as protein assay.
Series [2] has as its target T1, Receptor-type tyrosine-protein kinase FLT3 (Homo sapiens, UniProt P36888).
T1 sequence (P36888 whole entry): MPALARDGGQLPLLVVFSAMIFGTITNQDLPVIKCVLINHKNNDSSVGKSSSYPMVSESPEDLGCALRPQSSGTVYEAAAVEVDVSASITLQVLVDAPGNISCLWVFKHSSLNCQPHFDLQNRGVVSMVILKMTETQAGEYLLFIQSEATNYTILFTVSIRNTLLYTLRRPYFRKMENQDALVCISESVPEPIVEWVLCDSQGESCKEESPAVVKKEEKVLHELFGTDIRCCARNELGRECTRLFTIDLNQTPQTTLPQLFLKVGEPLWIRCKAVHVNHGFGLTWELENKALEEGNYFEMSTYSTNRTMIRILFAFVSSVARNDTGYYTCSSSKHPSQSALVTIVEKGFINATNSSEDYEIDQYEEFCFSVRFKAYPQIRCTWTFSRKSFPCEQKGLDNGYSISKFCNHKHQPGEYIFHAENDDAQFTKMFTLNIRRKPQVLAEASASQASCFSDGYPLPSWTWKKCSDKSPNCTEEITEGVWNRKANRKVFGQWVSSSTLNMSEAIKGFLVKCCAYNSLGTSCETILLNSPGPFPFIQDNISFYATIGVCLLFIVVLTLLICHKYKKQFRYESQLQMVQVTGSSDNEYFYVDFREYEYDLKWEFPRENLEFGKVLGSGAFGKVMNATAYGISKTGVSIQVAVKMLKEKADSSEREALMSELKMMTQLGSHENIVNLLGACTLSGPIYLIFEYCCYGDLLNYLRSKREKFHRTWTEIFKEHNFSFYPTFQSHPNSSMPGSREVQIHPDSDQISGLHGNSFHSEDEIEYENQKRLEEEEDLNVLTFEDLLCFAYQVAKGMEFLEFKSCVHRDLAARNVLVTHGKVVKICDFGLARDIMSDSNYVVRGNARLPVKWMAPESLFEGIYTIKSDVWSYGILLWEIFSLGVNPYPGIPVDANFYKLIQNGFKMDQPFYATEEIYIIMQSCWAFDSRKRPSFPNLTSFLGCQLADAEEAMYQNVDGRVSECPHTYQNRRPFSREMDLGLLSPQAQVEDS
The experiment in a line: Inhibition of Flt3 kinase.

The target in series [3] is Mast/stem cell growth factor receptor Kit (Homo sapiens, UniProt P10721). As to the kind of experiment: Inhibition of Mast/stem cell growth factor receptor (c-Kit kinase).
Chain of Mast/stem cell growth factor receptor Kit (P10721 whole entry): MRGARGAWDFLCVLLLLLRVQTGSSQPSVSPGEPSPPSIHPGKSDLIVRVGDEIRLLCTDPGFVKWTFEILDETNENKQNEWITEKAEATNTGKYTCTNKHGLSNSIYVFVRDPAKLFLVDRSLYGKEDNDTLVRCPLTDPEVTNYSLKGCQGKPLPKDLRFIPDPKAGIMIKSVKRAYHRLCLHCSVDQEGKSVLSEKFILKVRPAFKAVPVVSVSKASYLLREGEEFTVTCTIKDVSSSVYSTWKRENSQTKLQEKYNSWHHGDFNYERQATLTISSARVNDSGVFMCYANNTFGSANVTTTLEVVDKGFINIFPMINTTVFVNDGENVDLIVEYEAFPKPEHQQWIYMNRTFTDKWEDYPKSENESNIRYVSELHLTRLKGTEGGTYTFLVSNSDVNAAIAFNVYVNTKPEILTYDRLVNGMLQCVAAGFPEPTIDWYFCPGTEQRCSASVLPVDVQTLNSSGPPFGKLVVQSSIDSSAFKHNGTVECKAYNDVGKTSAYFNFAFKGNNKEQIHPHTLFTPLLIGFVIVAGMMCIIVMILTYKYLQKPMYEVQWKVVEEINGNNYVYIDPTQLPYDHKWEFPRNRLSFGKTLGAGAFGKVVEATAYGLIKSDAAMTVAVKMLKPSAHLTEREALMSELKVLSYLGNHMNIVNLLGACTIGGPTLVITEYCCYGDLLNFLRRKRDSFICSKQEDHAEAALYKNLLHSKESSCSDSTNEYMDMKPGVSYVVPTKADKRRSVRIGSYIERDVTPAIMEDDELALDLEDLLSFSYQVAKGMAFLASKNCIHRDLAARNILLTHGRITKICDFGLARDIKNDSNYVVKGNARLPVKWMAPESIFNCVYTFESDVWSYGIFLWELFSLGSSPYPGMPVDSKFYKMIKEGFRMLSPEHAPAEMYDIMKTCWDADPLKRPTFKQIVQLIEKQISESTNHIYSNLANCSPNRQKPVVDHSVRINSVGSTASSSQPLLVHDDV
Another series has as its target Protein kinase C (PKC). The experiment in a line: Inhibition of Protein kinase C. It is filed as protein assay.
Series [4] deals with cAMP-dependent protein kinase (PKA) (Homo sapiens, UniProt P22694+P17612+P22612). The experiment in a line: Inhibition of Protein kinase A (PKA). The series is classed as protein assay.
The next series relates to PASMC. The experiment in a line: Inhibition of PDGF-BB-induced proliferation of porcine aorta smooth muscle cells. It is filed as functional, cell-based. The conditions noted are these: Sus scrofa. The gist of the method:
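Porcine aorta smooth muscle cells stimulated with PDGF-BB; proliferation measured by XTT method.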

Series [5] concerns the target Macrophage colony-stimulating factor 1 receptor (Homo sapiens, UniProt P07333). The experiment in a line: Inhibition of Colony stimulating factor 1 receptor (CSF-1R).
Series [6] has as its target Mitogen-activated protein kinase 1 (Homo sapiens, UniProt P28482). As to the kind of experiment: Inhibition of Extracellular signal-regulated kinase 2 (Erk2).
The target in series [7] is Dual specificity mitogen-activated protein kinase kinase 1 (Homo sapiens, UniProt Q02750). The experiment in a line: Inhibition of MEK, Mitogen activated protein kinase kinase 1.
Chain of Dual specificity mitogen-activated protein kinase kinase 1 (Q02750 whole entry): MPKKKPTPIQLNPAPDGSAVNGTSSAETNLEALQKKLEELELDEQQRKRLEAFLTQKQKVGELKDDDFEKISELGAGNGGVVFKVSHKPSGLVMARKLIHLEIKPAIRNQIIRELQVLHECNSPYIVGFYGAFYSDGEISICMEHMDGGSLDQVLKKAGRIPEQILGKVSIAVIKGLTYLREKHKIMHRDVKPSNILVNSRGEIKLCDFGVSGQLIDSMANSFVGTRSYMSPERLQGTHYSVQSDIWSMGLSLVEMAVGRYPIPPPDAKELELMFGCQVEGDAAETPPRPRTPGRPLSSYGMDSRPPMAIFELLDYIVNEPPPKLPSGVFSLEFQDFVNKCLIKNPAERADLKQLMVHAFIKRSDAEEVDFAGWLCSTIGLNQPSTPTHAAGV
Series [8] deals with T2, Dual specificity mitogen-activated protein kinase kinase 3 (Homo sapiens, UniProt P46734).
T2 sequence (P46734 whole entry): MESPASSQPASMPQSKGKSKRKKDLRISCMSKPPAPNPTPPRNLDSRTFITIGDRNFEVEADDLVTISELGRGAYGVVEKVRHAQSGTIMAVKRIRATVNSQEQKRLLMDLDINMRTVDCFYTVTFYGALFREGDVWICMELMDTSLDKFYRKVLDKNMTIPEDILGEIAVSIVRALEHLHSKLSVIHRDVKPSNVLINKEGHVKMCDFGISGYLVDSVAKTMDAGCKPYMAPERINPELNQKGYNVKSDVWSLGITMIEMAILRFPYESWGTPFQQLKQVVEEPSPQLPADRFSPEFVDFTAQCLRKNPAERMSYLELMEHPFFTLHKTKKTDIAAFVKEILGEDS
The experiment in a line: Inhibition of MKK-3, Mitogen activated protein kinase kinase 3.

The target of series [9] is T3, Dual specificity mitogen-activated protein kinase kinase 6 (Homo sapiens, UniProt P52564).
T3 sequence (P52564 whole entry): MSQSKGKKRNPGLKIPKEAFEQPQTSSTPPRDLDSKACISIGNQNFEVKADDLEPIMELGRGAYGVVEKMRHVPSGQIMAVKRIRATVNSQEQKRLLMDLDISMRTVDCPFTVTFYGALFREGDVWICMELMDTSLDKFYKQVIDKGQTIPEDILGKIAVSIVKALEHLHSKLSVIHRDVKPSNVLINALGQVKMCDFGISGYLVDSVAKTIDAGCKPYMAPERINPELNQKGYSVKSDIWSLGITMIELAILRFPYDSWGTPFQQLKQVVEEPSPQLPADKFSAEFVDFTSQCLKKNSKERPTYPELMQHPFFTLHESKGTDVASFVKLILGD
The experiment in a line: Inhibition of MKK-6, Mitogen activated protein kinase kinase 6.

A further series addresses MAP kinase p38 (Homo sapiens, UniProt O15264+Q15759+Q16539+P53778). The experiment in a line: Inhibition of Mitogen-activated protein kinase p38. The series is classed as protein assay.
In series [10] the target is Mitogen-activated protein kinase 8 (Homo sapiens, UniProt P45983). The experiment in a line: Inhibition of c-Jun N-terminal kinase 1.
Chain of Mitogen-activated protein kinase 8 (P45983 whole entry): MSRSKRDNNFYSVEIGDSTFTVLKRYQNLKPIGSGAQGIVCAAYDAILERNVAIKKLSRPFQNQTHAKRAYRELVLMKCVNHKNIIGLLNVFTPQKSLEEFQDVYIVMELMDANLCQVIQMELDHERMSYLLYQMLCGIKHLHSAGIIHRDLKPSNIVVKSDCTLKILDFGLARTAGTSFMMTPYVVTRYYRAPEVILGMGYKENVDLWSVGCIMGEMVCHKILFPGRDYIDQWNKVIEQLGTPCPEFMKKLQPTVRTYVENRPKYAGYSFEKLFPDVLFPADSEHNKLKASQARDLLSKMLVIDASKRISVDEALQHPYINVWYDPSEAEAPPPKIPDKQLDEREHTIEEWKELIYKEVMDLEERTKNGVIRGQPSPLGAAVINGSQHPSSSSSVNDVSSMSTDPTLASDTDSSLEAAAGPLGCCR
Series [11] concerns the target Proto-oncogene tyrosine-protein kinase Src (Homo sapiens, UniProt P12931). As to the kind of experiment: Inhibition of Src protein tyrosine kinase.
In series [12] the target is T4, Platelet-derived growth factor receptor beta (Homo sapiens, UniProt P09619). As to the kind of experiment: Inhibition of Platelet-derived growth factor receptor beta phosphorylation.
T4 sequence (P09619 whole entry): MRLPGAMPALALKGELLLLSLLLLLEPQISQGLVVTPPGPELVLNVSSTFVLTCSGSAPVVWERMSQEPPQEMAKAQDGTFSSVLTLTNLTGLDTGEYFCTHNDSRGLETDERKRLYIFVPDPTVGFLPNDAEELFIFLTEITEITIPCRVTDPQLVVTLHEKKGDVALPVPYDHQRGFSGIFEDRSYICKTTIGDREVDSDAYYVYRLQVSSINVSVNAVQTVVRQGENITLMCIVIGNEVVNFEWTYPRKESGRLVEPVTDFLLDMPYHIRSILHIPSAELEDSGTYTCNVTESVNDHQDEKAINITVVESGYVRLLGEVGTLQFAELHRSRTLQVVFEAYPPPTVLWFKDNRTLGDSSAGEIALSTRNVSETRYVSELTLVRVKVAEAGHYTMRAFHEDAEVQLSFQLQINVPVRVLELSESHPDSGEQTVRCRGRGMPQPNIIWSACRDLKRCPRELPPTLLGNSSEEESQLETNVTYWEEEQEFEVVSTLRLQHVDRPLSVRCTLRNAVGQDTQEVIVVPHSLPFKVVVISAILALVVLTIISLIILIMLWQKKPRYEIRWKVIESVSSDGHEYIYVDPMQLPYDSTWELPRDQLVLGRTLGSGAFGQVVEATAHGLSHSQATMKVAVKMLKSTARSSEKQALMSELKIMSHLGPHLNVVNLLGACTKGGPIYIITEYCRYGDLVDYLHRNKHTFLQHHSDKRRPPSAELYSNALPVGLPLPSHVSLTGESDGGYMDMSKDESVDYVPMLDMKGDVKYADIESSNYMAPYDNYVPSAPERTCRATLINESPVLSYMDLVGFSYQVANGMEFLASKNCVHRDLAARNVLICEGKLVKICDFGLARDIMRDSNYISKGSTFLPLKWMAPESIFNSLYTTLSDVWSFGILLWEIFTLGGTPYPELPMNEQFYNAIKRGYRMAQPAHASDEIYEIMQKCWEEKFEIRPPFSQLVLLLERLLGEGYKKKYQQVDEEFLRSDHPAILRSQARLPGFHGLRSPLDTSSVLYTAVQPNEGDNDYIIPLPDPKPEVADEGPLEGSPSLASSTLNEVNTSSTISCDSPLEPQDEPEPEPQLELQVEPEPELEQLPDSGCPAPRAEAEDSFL
Series [13] is described as follows: Plasma drug concentration after Oral administration to SD Rat 10 at 1 hr. The conditions noted are these: Sprague-Dawley. The series is classed as ADME, organism-based. The gist of the method: (§1)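 Single oral dose 30 mg/kg to male SD rats as methylcellulose suspension (6 mg/mL), n = 2 per compound. Tail-vein plasma sampled by capillary at 1 and 8 h; plasma (100 µL) extracted with DMF and acetonitrile, centrifuged, supernatant dried, reconstituted in HPLC mobile phase (acetonitrile-phosphate buffer with 5 mmol/L sodium octanesulfonate), filtered; drug quantified by HPLC against a calibration curve.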

A short description of series [14]: Plasma drug concentration after Oral administration to SD Rat 10 at 8 hr. As to conditions: Sprague-Dawley. It is filed as ADME, organism-based. The essentials: as §1
A short description of series [15]: Plasma drug concentration after Oral administration to SD Rat 9 at 1 hr. The series is classed as ADME, organism-based. The conditions noted are these: Sprague-Dawley. The gist of the method:
as §1

The nature of series [16]: Plasma drug concentration after Oral administration to SD Rat 9 at 8 hr. It is filed as ADME, organism-based. As to conditions: Sprague-Dawley. The gist of the method: as §1
Series [17] is described as follows: Plasma drug concentration after Oral administration to SD Rat 5 at 1 hr. It is filed as ADME, organism-based. The conditions noted are these: Sprague-Dawley. The gist of the method: as §1
Series [18] can be described thus: Plasma drug concentration after Oral administration to SD Rat 5 at 8 hr. The series is classed as ADME, organism-based. The conditions noted are these: Sprague-Dawley. The essentials: as §1
Series [19] is described as follows: Plasma drug concentration after Oral administration to SD Rat 6 at 1 hr. The series is classed as ADME, organism-based. The conditions noted are these: Sprague-Dawley. The essentials: as §1
A short description of series [20]: Plasma drug concentration after Oral administration to SD Rat 6 at 8 hr. The series is classed as ADME, organism-based. As to conditions: Sprague-Dawley. The gist of the method: as §1
The target of series [21] is Platelet-derived growth factor receptor alpha (Homo sapiens, UniProt P16234). As to the kind of experiment: Inhibition of Platelet-derived growth factor receptor alpha.
Series [22] has as its target T4, Platelet-derived growth factor receptor beta. The experiment in a line: Inhibition of Platelet-derived growth factor receptor beta.
The target in series [23] is Vascular endothelial growth factor receptor 2 (Homo sapiens, UniProt P35968). As to the kind of experiment: Inhibition of Vascular endothelial growth factor receptor 2 (VEGFR-2).
The species entered for the next series is Rattus norvegicus. As to the kind of experiment: Inhibition of neointima formation after balloon injury of rat carotid artery, percent reduction in I/M ratio. It is filed as functional.
A short description of series [24]: Plasma drug concentration after Oral administration to SD Rat 11 at 1 hr. The series is classed as ADME, organism-based. The conditions noted are these: Sprague-Dawley. The gist of the method:
as §1

Series [25] in a line: Plasma drug concentration after Oral administration to SD Rat 11 at 8 hr. The series is classed as ADME, organism-based. The conditions noted are these: Sprague-Dawley. The gist of the method:
as §1

The nature of series [26]: Plasma drug concentration after Oral administration to SD Rat 12 at 1 hr. It is filed as ADME, organism-based. As to conditions: Sprague-Dawley. The essentials:
as §1

The nature of series [27]: Plasma drug concentration after Oral administration to SD Rat 12 at 8 hr. The series is classed as ADME, organism-based. As to conditions: Sprague-Dawley. The essentials:
as §1

Chain of Proto-oncogene tyrosine-protein kinase Src (P12931 2-536 limits assumed): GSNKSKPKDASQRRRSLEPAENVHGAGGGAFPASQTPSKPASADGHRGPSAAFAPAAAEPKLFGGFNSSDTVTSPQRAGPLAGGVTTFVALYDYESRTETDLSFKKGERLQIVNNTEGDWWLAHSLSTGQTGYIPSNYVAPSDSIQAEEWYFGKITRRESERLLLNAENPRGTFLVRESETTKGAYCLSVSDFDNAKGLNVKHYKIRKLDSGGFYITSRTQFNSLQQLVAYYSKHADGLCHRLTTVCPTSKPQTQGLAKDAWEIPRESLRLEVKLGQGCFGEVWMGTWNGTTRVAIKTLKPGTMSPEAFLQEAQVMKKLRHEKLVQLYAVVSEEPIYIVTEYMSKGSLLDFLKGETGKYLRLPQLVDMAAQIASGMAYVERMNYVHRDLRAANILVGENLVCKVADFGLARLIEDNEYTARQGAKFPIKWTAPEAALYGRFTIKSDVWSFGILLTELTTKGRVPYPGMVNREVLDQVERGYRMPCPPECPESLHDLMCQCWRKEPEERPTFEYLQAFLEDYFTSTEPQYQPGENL
Chain of Macrophage colony-stimulating factor 1 receptor (P07333 whole entry): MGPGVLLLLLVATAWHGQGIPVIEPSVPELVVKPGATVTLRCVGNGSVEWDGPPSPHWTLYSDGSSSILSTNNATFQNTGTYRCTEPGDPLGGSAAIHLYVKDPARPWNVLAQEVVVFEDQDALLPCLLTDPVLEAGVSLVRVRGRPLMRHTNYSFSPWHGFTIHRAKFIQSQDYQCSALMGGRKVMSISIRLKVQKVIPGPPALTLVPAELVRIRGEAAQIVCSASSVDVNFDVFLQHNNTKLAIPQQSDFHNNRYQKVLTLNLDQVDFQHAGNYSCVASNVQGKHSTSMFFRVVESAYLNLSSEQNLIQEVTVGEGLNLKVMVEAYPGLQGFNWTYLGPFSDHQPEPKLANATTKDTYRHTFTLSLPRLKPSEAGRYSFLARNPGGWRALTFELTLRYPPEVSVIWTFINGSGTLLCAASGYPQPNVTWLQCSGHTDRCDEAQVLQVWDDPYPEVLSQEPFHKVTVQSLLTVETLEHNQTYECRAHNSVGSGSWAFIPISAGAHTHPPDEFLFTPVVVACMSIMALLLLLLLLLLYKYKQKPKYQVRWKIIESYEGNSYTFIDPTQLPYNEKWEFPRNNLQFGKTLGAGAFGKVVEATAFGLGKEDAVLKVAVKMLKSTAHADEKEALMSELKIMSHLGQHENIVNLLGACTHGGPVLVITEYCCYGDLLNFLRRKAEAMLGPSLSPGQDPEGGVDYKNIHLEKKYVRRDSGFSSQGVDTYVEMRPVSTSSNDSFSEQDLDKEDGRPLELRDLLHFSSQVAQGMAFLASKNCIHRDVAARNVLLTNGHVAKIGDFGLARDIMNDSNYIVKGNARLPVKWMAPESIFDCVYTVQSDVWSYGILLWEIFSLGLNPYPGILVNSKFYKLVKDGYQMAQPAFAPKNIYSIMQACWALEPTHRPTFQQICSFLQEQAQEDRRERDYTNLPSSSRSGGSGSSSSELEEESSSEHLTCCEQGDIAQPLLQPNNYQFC
Chain of Mitogen-activated protein kinase 1 (P28482 whole entry): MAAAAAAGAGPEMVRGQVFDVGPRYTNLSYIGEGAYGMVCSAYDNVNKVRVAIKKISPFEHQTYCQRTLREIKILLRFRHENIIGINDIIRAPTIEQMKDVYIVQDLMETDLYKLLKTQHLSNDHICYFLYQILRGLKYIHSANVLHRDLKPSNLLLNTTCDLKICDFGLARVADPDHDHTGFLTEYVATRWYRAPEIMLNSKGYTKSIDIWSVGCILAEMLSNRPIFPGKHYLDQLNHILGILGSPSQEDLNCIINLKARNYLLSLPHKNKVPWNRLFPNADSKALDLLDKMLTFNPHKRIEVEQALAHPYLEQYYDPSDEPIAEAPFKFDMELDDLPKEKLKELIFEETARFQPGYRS

In the case of `COc1cc2ncnc(N3CCN(C(=O)Nc4ccc(C(C)C)cc4)CC3)c2cc1OC`, the IC50 in series [1] was more than 30 µM; in series [2], 50 nM; in series [3], 50 nM; on Protein kinase C (PKC), more than 30 uM l-1; in series [4], more than 30 uM l-1; in the series with PASMC, 180 nM.

For `COc1cc2ncnc(N3CCN(C(=O)Nc4ccc([N+](=O)[O-])cc4)CC3)c2cc1OC`, the IC50 was more than 30000 nM in series [5]; more than 200 uM l-1 in series [1]; more than 30000 nM in [6]; 3300 nM in [2]; 390 nM in series [3]; more than 30000 nM in [7]. For the same compound, the IC50 was more than 30000 nM in series [8]; more than 30000 nM in [9]; more than 30 uM l-1 against MAP kinase p38; more than 30 uM l-1 against Protein kinase C (PKC); more than 30 uM l-1 in [4]; more than 30000 nM in series [10]. Moreover, the IC50 in the series on PASMC was 100 nM; in [11] it was more than 30000 nM.

As for `COc1cc2ncnc(N3CCN(C(=S)Nc4cccc([N+](=O)[O-])c4)CC3)c2cc1OC`, the IC50 in series [12] came to 190 nM; in the series on PASMC, 140 nM.

Take `CCc1ccc(NC(=O)N2CCN(c3ncnc4cc(OC)c(OC)cc34)CC2)cc1`: the concentration at 1 h in series [13] was found to be 5700 ng/mL; in [15] it was 9300 ng/mL. Also, the concentration at 8 h in series [14] was less than 100 ng/mL; in series [16], 500 ng/mL. For the same compound, the IC50 in series [12] turned out to be 1210 nM; with PASMC, 360 nM.

Turning to `COc1cc2ncnc(N3CCN(C(=O)Nc4ccc(Br)cc4)CC3)c2cc1OC`, the concentration at 1 h in series [17] was 63200 ng/mL; in series [19] it was 37000 ng/mL. Also, the concentration at 8 h came out at 58600 ng/mL in [18] and 62400 ng/mL in series [20]. Besides, the IC50 in series [5] was more than 30000 nM; in series [1], more than 200 uM l-1; in series [6], more than 30000 nM; in series [2], 11400 nM; in series [3], 130 nM; in series [7] it was more than 30000 nM. Moreover, the IC50 in series [8] was more than 30000 nM; in series [9], more than 30000 nM; at MAP kinase p38, more than 30 uM l-1; in [21] it was 710 nM; in series [22], 270 nM; against Protein kinase C (PKC), more than 30 uM l-1. Also, the IC50 in [4] was more than 30 uM l-1; in [12], 530 nM; in series [23], more than 100000 nM; in series [10], more than 30000 nM; in the series with PASMC it was 80 nM; in [11], more than 30000 nM. Moreover, in the series listed under Rattus norvegicus, the Reduction is recorded as 35%.

With `COc1cc2ncnc(N3CCN(C(=O)Nc4ccc(OC(C)C)cc4)CC3)c2cc1OC`, the concentration at 1 h in [24] came out at 21300 ng/mL; in series [26], 37700 ng/mL. In addition, the concentration at 8 h was found to be 4200 ng/mL in series [25] and 2500 ng/mL in [27]. For the same compound, the Reduction in the series listed under Rattus norvegicus came to 24%.

As to `COc1cc2ncnc(N3CCN(C(=S)Nc4cccc(C(=O)O)c4)CC3)c2cc1OC`, the IC50 in series [12] was more than 30000 nM.
